Experimental data taken from ChEMBL document CHEMBL4699622, “Structural and Functional Study of the Klebsiella pneumoniae VapBC Toxin-Antitoxin System, Including the Development of an Inhibitor That Activates VapC” (J Med Chem, 2020).
Activity calls are given as the source filed them. The rule behind the calls is not given here. Residues, ends and D or L forms follow the SMILES beside them.

Legend:
Klebsiella pneumoniae [1] = assay: Binding affinity to Klebsiella pneumoniae MGH78578 N-terminal His6-tagged VapC expressed in Escherichia coli BL21(DE3) assessed as increase in RNAase activity measured after 1 hr using fluorophore-labelled RNA by spectrofluorimetric method
Outline: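 Free VapC (10 μM) was stripped of metals with 10 mM EDTA, then exchanged into purification buffer with 10 mM Mg²⁺. It was incubated without the VapB partner, with 40 U RNase inhibitor, in 20 mM HEPES pH 7.5 and 400 mM NaCl with quenched fluorophore-labelled RNA (5 pM final). Fluorescence was followed for 1 h at ex 490/em 520 nm.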

[2] = Inhibition of Klebsiella pneumoniae MGH78578 N-terminal His6-tagged VapB/C expressed in Escherichia coli BL21(DE3) protein-protein interaction assessed as activation of VapC-mediated RNAase activity measured after 1 hr using fluorophore-labelled RNA by spectrofluorimetric method
Outline: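 Small molecule (1, 3.16 and 10 μM) was added to 10 μM VapBC complex. The complex was EDTA-stripped and Mg²⁺-reloaded, with 40 U RNase inhibitor, in 20 mM HEPES pH 7.5 and 400 mM NaCl with 5 pM final quenched RNA. RNase fluorescence was monitored for 1 h at ex 490/em 520 nm. Activity was expressed relative to free VapC. Screening was done in triplicate.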

[3] = Binding affinity to Klebsiella pneumoniae MGH78578 N-terminal His6-tagged VapC expressed in Escherichia coli BL21(DE3) by isothermal titration calorimetry
Outline: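 Isothermal titration calorimetry was run at 25 °C with VapC, quantified by A280. Background was subtracted and the data were fitted to a single-site binding model.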

Klebsiella pneumoniae [4] = assay: Inhibition of Klebsiella pneumoniae MGH78578 N-terminal His6-tagged VapB/C expressed in Escherichia coli BL21(DE3) protein-protein interaction assessed as activation of VapC-mediated RNAase activity at 100 uM measured after 1 hr using fluorophore-labelled RNA by spectrofluorimetric method
Outline: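 Peptide (100 μM) was added to purified VapBC complex (10 μM), pretreated with 10 mM EDTA and then 10 mM Mg²⁺. The reaction used 40 U RNase inhibitor, 20 mM HEPES pH 7.5, 400 mM NaCl and 5 pM final fluorophore/quencher RNA. RFU from released VapC was read over 1 h at ex 490/em 520 nm. Mean of three independent replicates ± SD.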

| Activity (Klebsiella pneumoniae [1]) | IC50 [2] | inhibition (Klebsiella pneumoniae [4]) | SMILES | Kd [3] |
| --- | --- | --- | --- | --- |
| inactive | 0.42 µM | – | NC(=O)NC(=O)CCN1CCC(C(=O)c2ccc(O)cc2)CC1 | 0.022 µM |
| inactive | 0.4 µM | – | CCC1Oc2cc(S(=O)(=O)N3CCCC(C(=O)Nc4ccc(F)cc4)C3)c(C)cc2NC1=O (configuration not stated) | 0.022 µM |
| – | – | Active | CC[C@H](C)[C@H](NC(=O)[C@H](CC(C)C)NC(=O)[C@@H](NC(=O)[C@H](CC(N)=O)NC(=O)[C@@H](NC(=O)[C@@H](N)CC(=O)O)[C@@H](C)O)[C@@H](C)CC)C(=O)N[C@@H](CC(=O)O)C(=O)N[C@@H](CC(C)C)C(=O)N[C@@H](Cc1ccccc1)C(=O)O (H-DTNILIDLF-OH) | – |
| – | – | Active | CC[C@H](C)[C@H](NC(=O)[C@H](CC(C)C)NC(=O)[C@@H](NC(=O)[C@H](CC(N)=O)NC(=O)[C@@H](NC(=O)[C@@H](N)CC(=O)O)[C@@H](C)O)[C@@H](C)CC)C(=O)N[C@@H](CC(=O)O)C(=O)N[C@@H](CC(C)C)C(=O)N[C@@H](Cc1ccccc1)C(=O)N[C@@H](CO)C(=O)O (H-DTNILIDLFS-OH) | – |
| Active | – | – | CSCC[C@H](NC(=O)CN)C(=O)N[C@@H](CCC(=O)O)C(=O)N[C@@H](C)C(=O)N[C@@H](C)C(=O)N[C@@H](CCCNC(=N)N)C(=O)N[C@@H](CCC(N)=O)C(=O)N[C@@H](CC(C)C)C(=O)O (H-GMEAARQL-OH) | – |
| Active | – | Active | CSCC[C@H](NC(=O)CN)C(=O)N[C@@H](CCC(=O)O)C(=O)N[C@@H](C)C(=O)N[C@@H](CCC(N)=O)C(=O)N[C@@H](CCCNC(=N)N)C(=O)N[C@@H](CCC(N)=O)C(=O)N[C@@H](CC(C)C)C(=O)O (H-GMEAQRQL-OH) | 0.17 µM |
| Active | – | Active | CSCC[C@H](NC(=O)CN)C(=O)N[C@@H](CCC(=O)O)C(=O)N[C@@H](Cc1ccc(O)cc1)C(=O)N[C@@H](C)C(=O)N[C@@H](CCCNC(=N)N)C(=O)N[C@@H](CCC(N)=O)C(=O)N[C@@H](CC(C)C)C(=O)O (H-GMEYARQL-OH) | 0.15 µM |
| Active | – | Active | CSCC[C@H](NC(=O)CN)C(=O)N[C@@H](CCC(=O)O)C(=O)N[C@@H](Cc1ccc(O)cc1)C(=O)N[C@@H](CCC(N)=O)C(=O)N[C@@H](CCCNC(=N)N)C(=O)N[C@@H](CCC(N)=O)C(=O)N[C@@H](CC(C)C)C(=O)O (H-GMEYQRQL-OH) | 0.11 µM |
| Active | – | – | CSCC[C@H](NC(=O)CN)C(=O)N[C@@H](CCC(=O)O)C(=O)N[C@@H](Cc1ccc(O)cc1)C(=O)N[C@@H](CCC(N)=O)C(=O)N[C@@H](CCCNC(=N)N)C(=O)N[C@@H](CCC(N)=O)C(=O)N[C@@H](CC(C)C)C(=O)N[C@@H](CCCNC(=N)N)C(=O)O (H-GMEYQRQLR-OH) | – |
| Active | – | – | CSCC[C@H](NC(=O)CN)C(=O)N[C@@H](CCC(=O)O)C(=O)N[C@@H](Cc1ccc(O)cc1)C(=O)N[C@@H](CCC(N)=O)C(=O)N[C@@H](CCCNC(=N)N)C(=O)N[C@@H](CCC(N)=O)C(=O)N[C@@H](CC(C)C)C(=O)N[C@@H](CCCNC(=N)N)C(=O)N[C@@H](CCCCN)C(=O)O (H-GMEYQRQLRK-OH) | – |
| – | – | Active | CC[C@H](C)[C@H](NC(=O)[C@H](CC(C)C)NC(=O)[C@@H](NC(=O)[C@H](CC(N)=O)NC(=O)[C@@H](N)[C@@H](C)O)[C@@H](C)CC)C(=O)N[C@@H](CC(=O)O)C(=O)N[C@@H](CC(C)C)C(=O)N[C@@H](Cc1ccccc1)C(=O)O (H-TNILIDLF-OH) | – |
| – | – | Active | CC[C@H](C)[C@H](NC(=O)[C@H](CC(C)C)NC(=O)[C@@H](NC(=O)[C@H](CC(N)=O)NC(=O)[C@@H](N)[C@@H](C)O)[C@@H](C)CC)C(=O)N[C@@H](CC(=O)O)C(=O)N[C@@H](CC(C)C)C(=O)N[C@@H](Cc1ccccc1)C(=O)N[C@@H](CO)C(=O)O (H-TNILIDLFS-OH) | – |
